PMC4973383 (Acta Pharmacologica Sinica, 2016)

Experiments:
[1] = test system: HCT8/ADR cells; test: Intranuclear distribution by confocal microscopy; assay type: cell-based, human; conditions: 4 h incubation, DAPI counterstain
Summary of the method: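 HCT8/ADR cells were seeded at 2×10^4 per well in RPMI-1640 with 10% FBS and grown 24 h. They were incubated 4 h with test nanoparticles or free Dox, washed twice in ice-cold PBS, and fixed in fresh 4% paraformaldehyde for 15 min at room temperature. Nuclei were counterstained with DAPI and imaged by confocal laser scanning microscopy for Dox fluorescence.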

[2] = test system: HCT8/ADR cells; test: In vitro cytotoxicity, MTT assay; assay type: cell-based, human; conditions: 48 h, concentration up to 20 μg/mL
Summary of the method: (§1)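 HCT8 and HCT8/ADR cells were grown in RPMI-1640 with 10% FBS, streptomycin and penicillin at 37 °C under 5% CO₂. Cells were seeded at 5×10^3 per well and grown 24 h, then exposed to varying concentrations of test nanoparticles or free Dox for 48 h. MTT (5 mg/mL stock) was added for a further 4 h, then DMSO. Absorbance was read at 490 nm and viability calculated. Run in triplicate.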

[3] = test system: BALB/c-nu nude mice; test: Preliminary treatment safety in tumor-bearing nude mice; assay type: in vivo
Summary of the method: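 Female BALB/c-nu nude mice aged 3-4 weeks received 1×10^6 HCT8/ADR cells subcutaneously on the back. They were randomised into five groups of six: PBS, test nanoparticles or Dox given peritumorally, and test nanoparticles or Dox given intravenously. Dosing started at about 100 mm³ tumour volume, at 2 mg/kg Dox-equivalent every two days over 22 d. Body weight was monitored. At endpoint, organs were weighed, organ coefficient was taken as organ weight/body weight×100%, and histology was done.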

[4] = test system: HCT8/ADR cells; test: Effect of verapamil; assay type: cell-based, human; conditions: HCT8/ADR cells pretreated with verapamil 50 μmol/L for 2 h; drug incubation 1 h or 2 h; flow cytometry
[5] = test system: HCT8 cells; test: In vitro cytotoxicity, MTT assay; assay type: cell-based, human; conditions: 48 h, Dox-equivalent concentration
Summary of the method: as §1

COc1cccc2c1C(=O)c1c(O)c3c(c(O)c1C2=O)C[C@@](O)(C(=O)CO)C[C@@H]3O[C@H]1C[C@H](N)[C@H](O)[C@H](C)O1 [Dox, Doxorubicin]
Dox-related red fluorescence, intranuclear accumulation [1]: hardly observed | antitumor activity (cytotoxicity) [2]: ineffective | body weight change ([3]; Dox dose 2 mg/kg per two days over 22 d, nude mice bearing HCT8/ADR tumor): remarkable body weight loss | histological examination of major organs ([3]; at experimental endpoint, 22 d): degeneration and edema and focal cytolysis necrosis in the liver and spleen | organ coefficient of liver and spleen ([3]; iv, at experimental endpoint, 22 d): reduced markedly | change of uptake efficiency after verapamil [4]: clearly increased uptake efficiency | IC50 (cell proliferation) [5]: approximately 1 μg/mL
